Data set [1] deals with Mycobacterium tuberculosis. In words: Antimycobacterial activity against drug-sensitive Mycobacterium tuberculosis CIBIN 687 isolates. The class given is functional. The essentials:
(§1)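 Modified microplate Alamar Blue assay (MABA). Inoculum came from a log-phase culture matched to McFarland 1, diluted 1:50 in Middlebrook 7H9 to 6 × 10^6 CFU/mL, and prepared just before inoculation.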

Data set [2] relates to Mycobacterium tuberculosis. In words: Antimycobacterial activity against drug-sensitive Mycobacterium tuberculosis CIBIN 650 isolates. The class given is functional. The essentials:
as §1

Data set [3] concerns Mycobacterium tuberculosis. The data set can be described thus: Antimycobacterial activity against Mycobacterium tuberculosis H37Rv. Format: functional. In a few lines:
as §1

The subject of the next data set is Vero. In words: Cytotoxicity against Vero cells. Format: cell-based. The following applies: Chlorocebus sabaeus. In a few lines:
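Vero cells in DMEM with 10% FBS (1.5 × 10^5 cells/mL) grown 24 h at 36.5 °C, 5% CO2; medium renewed, compounds (DMSO stocks) added in triplicate at 100–0.390 µg/mL by two-fold serial dilution, 24 h. Cells trypsinized, trypan blue stained, 100 counted for % dead, corrected against untreated controls (2.5% DMSO); IC50 by probit; three independent experiments, mean ± SE.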

Data set [4] in a line: Toxicity against adherent human PBMC. Format: cell-based. In a few lines: (§2)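 PBMC from one healthy volunteer, isolated at room temperature, in RPMI 1640 + 10% FBS at 1 × 10^6 cells/mL; compounds tested in quintuplicate, 24 h. Non-adherent cells taken with supernatant, adherent cells recovered with trypsin–EDTA, each fraction pelleted (600g, 5 min) and read separately; IC50 per fraction.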

The nature of data set [5]: Toxicity against non-adherent human PBMC. Format: cell-based. The essentials:
as §2

The subject of another data set is PBMC. The data set can be described thus: Survival of adherent human PBMC at 100 ug/mL. The following applies: read-out: Survival. The class given is functional. In a few lines:
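PBMC came from one healthy volunteer, isolated at room temperature, and were plated at 1 × 10^6 cells/mL in RPMI 1640 + 10% FBS. Compound was added in quintuplicate and incubated 24 h. Both fractions were pelleted at 600g for 5 min.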

In brackets after ≈: the same amount, converted by molar mass.

This passage reports MIC, IC50 and viability results from ChEMBL document CHEMBL1143736, “Synthesis and antimycobacterial activity of 4-(5-substituted-1,3,4-oxadiazol-2-yl)pyridines” (Bioorg Med Chem, 2007).

Broadly, the MIC is the lowest concentration that inhibits growth of the organism. A low value points to a more susceptible organism. Broadly, the IC50 is the midpoint of a concentration-inhibition curve. Low readings indicate greater potency, high ones weaker potency.

For `Cc1nnc(-c2ccncc2)o1`, the results for the MIC in data set [1], in data set [2] and in data set [3] were 6.21 µM (≈ 1 µg/mL), 49.7 µM (≈ 8.01 µg/mL) and 49.7 µM (≈ 8.01 µg/mL), respectively.

In turn, `ClCc1nnc(-c2ccncc2)o1` yielded an IC50 with Vero of 64.6 µM. Further, the MIC in data set [1], in data set [2] and in data set [3] was 41 µM (≈ 8.03 µg/mL) throughout.

Consider `CCCCCCCCCCCCCCCc1nnc(-c2ccncc2)o1`, for which the IC50 with Vero is 95.5 µM; in data set [4], 125 µg/mL (≈ 350 µM); in data set [5], 15.8 µg/mL (≈ 44.3 µM). In addition, the figures for the MIC in data set [1], in data set [2] and in data set [3] were 0.7 µM (≈ 0.25 µg/mL), 0.09 µM (≈ 0.0322 µg/mL) and 0.35 µM (≈ 0.125 µg/mL), respectively.

Molecule `c1cc(-c2nnc(-c3ccncc3)o2)ccn1` came in with an IC50 in the data set with Vero of 92.4 µM. Moreover, the MIC in data set [1] stood at 4.46 µM (≈ 1 µg/mL); in data set [2], 8.93 µM (≈ 2 µg/mL); in data set [3], 8.93 µM (≈ 2 µg/mL).

As to `CCCCCCCCCCCCCCCCCc1nnc(-c2ccncc2)o1`, the IC50 in the data set with Vero came out at 86.7 µM; in data set [4], 312 µg/mL (≈ 810 µM); in data set [5] it was 45.4 µg/mL (≈ 118 µM). The figures for the MIC in data set [1], in data set [2] and in data set [3] were 0.65 µM (≈ 0.251 µg/mL), 0.16 µM (≈ 0.0617 µg/mL) and 0.65 µM (≈ 0.251 µg/mL), respectively.

For the molecule `O=[N+]([O-])c1ccc(-c2nnc(-c3ccncc3)o2)cc1`, the MIC in data set [1], in data set [2] and in data set [3] was 29.9 µM (≈ 8.01 µg/mL) throughout.

As for `O=[N+]([O-])c1cc(-c2nnc(-c3ccncc3)o2)cc([N+](=O)[O-])c1`, in the data set with Vero, the IC50 came to 77.1 µM. Moreover, the figures for the MIC in data set [1], in data set [2] and in data set [3] were 6.39 µM (≈ 2 µg/mL), 25.5 µM (≈ 8 µg/mL) and 25.5 µM (≈ 8 µg/mL), respectively.

In turn, `CN(C)c1ccc(-c2nnc(-c3ccncc3)o2)cc1` displayed an IC50 with Vero of 50.4 µM. Besides, the MIC in data set [1] was 3.76 µM (≈ 1 µg/mL); in data set [2] it was 30 µM (≈ 8 µg/mL); in data set [3], 3.76 µM (≈ 1 µg/mL).

For `FC(F)(F)c1nnc(-c2ccncc2)o1`, the MIC in data set [1], in data set [2] and in data set [3] was 37.2 µM (≈ 8.01 µg/mL) each time.

`O=[N+]([O-])c1ccccc1-c1nnc(-c2ccncc2)o1` yielded an IC50 in the data set with Vero of 32.4 µM. Besides, the MIC came out at 3.73 µM (≈ 1 µg/mL) in data set [1], 7.46 µM (≈ 2 µg/mL) in data set [2] and 7.46 µM (≈ 2 µg/mL) in data set [3].

`COc1cc(-c2nnc(-c3ccncc3)o2)cc(OC)c1OC` displayed an IC50 with Vero of 250 µM. Moreover, the MIC in data set [1] is 3.53 µM (≈ 1.11 µg/mL); in data set [2], 7.06 µM (≈ 2.21 µg/mL); in data set [3], 14.1 µM (≈ 4.42 µg/mL).

Molecule `c1ccc(-c2nnc(-c3ccncc3)o2)cc1` yielded an IC50 with Vero of 67.8 µM. Further, the MIC stood at 4.48 µM (≈ 1 µg/mL) in data set [1], 8.97 µM (≈ 2 µg/mL) in data set [2] and 8.97 µM (≈ 2 µg/mL) in data set [3].

Turning to `CN[C@@H]1[C@H](O[C@H]2[C@H](O[C@H]3[C@H](O)[C@@H](O)[C@H](N=C(N)N)[C@@H](O)[C@@H]3N=C(N)N)O[C@@H](C)[C@]2(O)C=O)O[C@@H](CO)[C@H](O)[C@H]1O` (stereo in doubt) [STREPTOMYCIN], the IC50 in the data set on Vero was greater than 100 µM. Also, the MIC was 0.1 µM (≈ 0.0582 µg/mL) in data set [2] and 0.86 µM (≈ 0.5 µg/mL) in data set [3].

For `CC[C@@H](CO)NCCN[C@@H](CC)CO` [ETHAMBUTOL], the IC50 in the data set on Vero was greater than 100 µM. Further, in data set [3], inhibition of growth (MIC) required 9.8 µM (≈ 2 µg/mL).

Turning to `NNC(=O)c1ccncc1` [ISONIAZID], the IC50 is 39.8 µM in the data set on Vero, greater than 100 µg/mL in data set [4] and 87.1 µg/mL (≈ 635 µM) in data set [5]. Besides, the MIC in data set [1] was determined as 0.91 µM (≈ 0.125 µg/mL); in data set [2] it was 0.91 µM (≈ 0.125 µg/mL); in data set [3], 0.44 µM (≈ 0.0603 µg/mL). Further, the viability at 100 µg/mL in the data set on PBMC is greater than 95%.

Regarding `CO[C@H]1/C=C/O[C@@]2(C)Oc3c(C)c(O)c4c(O)c(c(/C=N/N5CCN(C)CC5)c(O)c4c3C2=O)NC(=O)/C(C)=C\C=C\[C@H](C)[C@H](O)[C@@H](C)[C@@H](O)[C@@H](C)[C@H](OC(C)=O)[C@@H]1C` [RIFAMPIN], in the data set on Vero, the IC50 is greater than 100 µM. In addition, the MIC in data set [3] worked out at 0.07 µM (≈ 0.0576 µg/mL).
